In ChEMBL document CHEMBL4725345, “DFG-1 Residue Controls Inhibitor Binding Mode and Affinity, Providing a Basis for Rational Design of Kinase Inhibitor Selectivity” (J Med Chem, 2020):

Assays:
[1] = target: Tyrosine-protein kinase JAK1 (Homo sapiens) (UniProt P23458); test: Binding affinity to JAK1 (unknown origin) assessed as change in melting temperature at 10 uM incubated for 10 mins using SYPRO orange dye by RT-PCR-based fluorescence assay
Summary of the method: (§1)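 Recombinant kinase domain at 2 μM in 10 mM HEPES pH 7.5, 500 mM NaCl, mixed with 10 μM inhibitor for 10 min at room temperature; SYPRO orange added at 1:1000; temperature-dependent unfolding fluorescence read on a real-time PCR instrument; Tm shift derived by a previously described method.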

[2] = target: Activin receptor type-1-like (Homo sapiens) (UniProt P37023); test: Binding affinity to ACVRL1 (unknown origin) assessed as change in melting temperature at 10 uM incubated for 10 mins using SYPRO orange dye by RT-PCR-based fluorescence assay; summary of the method: as §1
[3] = target: Activin receptor type-1B (Homo sapiens) (UniProt P36896); test: Binding affinity to ACVR1B (unknown origin) assessed as change in melting temperature at 10 uM incubated for 10 mins using SYPRO orange dye by RT-PCR-based fluorescence assay; summary of the method: as §1
[4] = target: Bone morphogenetic protein receptor type-1B (Homo sapiens) (UniProt O00238); test: Binding affinity to BMPR1B (unknown origin) assessed as change in melting temperature at 10 uM incubated for 10 mins using SYPRO orange dye by RT-PCR-based fluorescence assay; summary of the method: as §1
[5] = target: T1, Serine/threonine-protein kinase haspin (Homo sapiens) (UniProt Q8TF76); test: Binding affinity to haspin (unknown origin) assessed as change in melting temperature at 10 uM incubated for 10 mins using SYPRO orange dye by RT-PCR-based fluorescence assay; summary of the method: as §1
T1 sequence (whole entry): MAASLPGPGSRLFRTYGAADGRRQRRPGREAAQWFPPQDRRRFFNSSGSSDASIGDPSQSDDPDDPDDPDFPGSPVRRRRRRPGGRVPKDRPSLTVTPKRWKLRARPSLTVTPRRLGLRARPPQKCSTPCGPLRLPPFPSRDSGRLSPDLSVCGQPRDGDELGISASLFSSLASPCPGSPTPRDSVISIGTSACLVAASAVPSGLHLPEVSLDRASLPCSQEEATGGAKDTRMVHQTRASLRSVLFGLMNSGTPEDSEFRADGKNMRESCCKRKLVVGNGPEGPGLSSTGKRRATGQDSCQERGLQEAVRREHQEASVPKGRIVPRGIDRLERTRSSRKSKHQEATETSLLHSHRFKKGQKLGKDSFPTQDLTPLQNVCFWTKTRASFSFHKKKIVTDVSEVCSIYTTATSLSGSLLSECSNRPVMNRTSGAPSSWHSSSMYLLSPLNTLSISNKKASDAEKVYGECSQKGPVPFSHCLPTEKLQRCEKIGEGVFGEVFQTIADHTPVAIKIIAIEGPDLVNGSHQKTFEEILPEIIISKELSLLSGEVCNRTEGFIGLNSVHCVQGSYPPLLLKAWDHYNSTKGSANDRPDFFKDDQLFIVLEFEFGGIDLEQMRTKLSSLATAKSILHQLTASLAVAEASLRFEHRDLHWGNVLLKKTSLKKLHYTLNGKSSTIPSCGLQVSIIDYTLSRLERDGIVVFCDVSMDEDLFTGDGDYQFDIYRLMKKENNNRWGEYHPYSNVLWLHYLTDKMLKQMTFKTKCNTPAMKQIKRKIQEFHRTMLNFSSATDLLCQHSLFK

[6] = target: BMP-2-inducible protein kinase (Homo sapiens) (UniProt Q9NSY1); test: Binding affinity to BIKE (unknown origin) assessed as change in melting temperature at 10 uM incubated for 10 mins using SYPRO orange dye by RT-PCR-based fluorescence assay; summary of the method: as §1
[7] = target: Serine/threonine-protein kinase pim-1 (Homo sapiens) (UniProt P11309); test: Binding affinity to PIM1 (unknown origin) assessed as change in melting temperature at 10 uM incubated for 10 mins using SYPRO orange dye by RT-PCR-based fluorescence assay
[8] = target: Receptor-interacting serine/threonine-protein kinase 2 (Homo sapiens) (UniProt O43353); test: Binding affinity to RIPK2 (unknown origin) assessed as change in melting temperature at 10 uM incubated for 10 mins using SYPRO orange dye by RT-PCR-based fluorescence assay; summary of the method: as §1
[9] = target: T2, Dual specificity tyrosine-phosphorylation-regulated kinase 2 (Homo sapiens) (UniProt Q92630); test: Binding affinity to DYRK2 (unknown origin) assessed as change in melting temperature at 10 uM incubated for 10 mins using SYPRO orange dye by RT-PCR-based fluorescence assay; summary of the method: as §1
T2 sequence (whole entry): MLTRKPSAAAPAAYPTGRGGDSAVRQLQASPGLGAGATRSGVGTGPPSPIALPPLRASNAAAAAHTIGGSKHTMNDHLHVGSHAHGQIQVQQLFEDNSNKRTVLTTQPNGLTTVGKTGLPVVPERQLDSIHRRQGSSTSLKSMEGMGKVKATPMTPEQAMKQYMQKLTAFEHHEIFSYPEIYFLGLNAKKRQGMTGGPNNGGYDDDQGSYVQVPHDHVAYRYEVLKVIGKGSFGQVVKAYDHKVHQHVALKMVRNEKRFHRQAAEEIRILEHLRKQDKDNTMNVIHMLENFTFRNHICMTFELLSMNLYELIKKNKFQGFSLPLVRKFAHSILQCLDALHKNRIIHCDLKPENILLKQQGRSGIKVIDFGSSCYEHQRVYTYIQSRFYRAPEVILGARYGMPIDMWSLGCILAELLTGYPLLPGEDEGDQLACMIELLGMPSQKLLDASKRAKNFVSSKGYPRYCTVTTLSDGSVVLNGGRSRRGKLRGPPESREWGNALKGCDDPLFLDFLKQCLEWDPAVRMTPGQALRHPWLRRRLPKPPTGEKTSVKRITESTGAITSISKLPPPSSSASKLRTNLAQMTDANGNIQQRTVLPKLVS

[10] = target: Glycogen synthase kinase-3 beta (Homo sapiens) (UniProt P49841); test: Binding affinity to GSK3B (unknown origin) assessed as change in melting temperature at 10 uM incubated for 10 mins using SYPRO orange dye by RT-PCR-based fluorescence assay; summary of the method: as §1
[11] = target: Serine/threonine-protein kinase pim-2 (Homo sapiens) (UniProt Q9P1W9); test: Binding affinity to PIM2 (unknown origin) assessed as change in melting temperature at 10 uM incubated for 10 mins using SYPRO orange dye by RT-PCR-based fluorescence assay; summary of the method: as §1
[12] = target: Myosin light chain kinase family member 4 (Homo sapiens) (UniProt Q86YV6); test: Binding affinity to SgK085 (unknown origin) assessed as change in melting temperature at 10 uM incubated for 10 mins using SYPRO orange dye by RT-PCR-based fluorescence assay; summary of the method: as §1
[13] = target: Dual specificity protein kinase CLK2 (Homo sapiens) (UniProt P49760); details: dose 10.0 µM, time 10.0 min
[14] = target: Activin receptor type-2A (Homo sapiens) (UniProt P27037); test: Binding affinity to ACTR2 (unknown origin) assessed as change in melting temperature at 10 uM incubated for 10 mins using SYPRO orange dye by RT-PCR-based fluorescence assay

- ΔTm [1]: > 6 °C
- ΔTm [2]: > 6 °C
- ΔTm [3]: > 6 °C
- ΔTm [4]: > 6 °C
- ΔTm [5]: > 6 °C
- ΔTm [6]: > 6 °C
- ΔTm [7]: > 6 °C
- ΔTm [8]: > 4 °C
- ΔTm [9]: > 4 °C
- ΔTm [10]: > 4 °C
- ΔTm [11]: > 4 °C
- ΔTm [12]: > 4 °C
- ΔTm [13]: > 4 °C
- ΔTm [14]: > 6 °C
SMILES: CC(=O)c1cccc(-c2cnc3ccc(NCC4CC4)nn23)c1
